Experimental data from ChEMBL document CHEMBL1287755, “Design, synthesis and inhibition activity of novel cyclic peptides against protein tyrosine phosphatase A from Mycobacterium tuberculosis” (Bioorg Med Chem, 2010).

Legend:
[1] = target: T1, Low molecular weight protein-tyrosine phosphatase A (Mycobacterium tuberculosis, UniProt P9WIA1); test: Inhibition of Mycobacterium tuberculosis recombinant protein tyrosine phosphatase A by Lineweaver-Burke plot analysis
T1 sequence (P9WIA1 whole entry): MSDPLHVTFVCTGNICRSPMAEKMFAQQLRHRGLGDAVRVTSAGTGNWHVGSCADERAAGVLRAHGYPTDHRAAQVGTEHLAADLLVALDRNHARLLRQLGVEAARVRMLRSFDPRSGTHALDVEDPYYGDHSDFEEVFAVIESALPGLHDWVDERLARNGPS
Method in brief: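 Recombinant wild-type MPtpA (purified, purity by SDS-PAGE, concentration from A280) held at 1 µM. Phosphatase activity measured at 25 °C in 0.1 M Tris, 0.15 M NaCl, 1 mM EDTA, pH 7.5, with pNPP substrate. p-Nitrophenol release read at 405 nm. Inhibitors added from methanol, final methanol ≤3% v/v. Inhibitor typically 10–50 µM, substrate 100–300 µM. Triplicate assays. Mode of inhibition from double-reciprocal plots. Ki taken from a plot of Km/Vmax versus [I].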

[2] = target: T2, Low molecular weight protein-tyrosine phosphatase A (Mycobacterium tuberculosis) (UniProt P9WIA1); test: Binding affinity to Mycobacterium tuberculosis recombinant protein tyrosine phosphatase A by circular dichroism spectral analysis
T2 sequence (whole entry): T1 sequence (P9WIA1 whole entry)
Method in brief: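 Far-UV CD of recombinant MPtpA at 25 °C in Tris buffer, 10 mm quartz cell. Spectra taken over 195–240 nm at 50 nm/min with 4 s response. Buffer blank containing the ligand subtracted. Protein:peptide ratio titrated from 2:1 up to 1:6. Changes followed at the α-helix minima, 208 and 222 nm, and a binding constant was derived from the titration.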

[3] = target: T2, Low molecular weight protein-tyrosine phosphatase A (Mycobacterium tuberculosis); test: Binding affinity to Mycobacterium tuberculosis recombinant protein tyrosine phosphatase A by fluorescence quenching assay
Method in brief: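 Intrinsic tryptophan fluorescence of MPtpA, held at 2 µM, recorded at 20 °C in a 10 mm quartz cuvette. Emission maximum at 340 nm followed during titration with the peptide, up to a 1:10 protein:peptide ratio. Data fitted to Stern–Volmer (F0/F = 1 + Ksv[Q]) and Scatchard plots to give quenching and binding constants.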

Compound | Ki [1] | Kb [2] | Kb [3]
C[C@@H]1NC(=O)[C@H](C)NC(=O)[C@@H]([C@@H](Nc2ccccc2)c2ccccc2)CNC1=O | 220 µM | 1.1 ×10⁴ /M | 1 ×10⁴ /M
C[C@@H]1NC(=O)[C@H](C)NC(=O)[C@H](C)NC(=O)[C@@H]([C@@H](Nc2ccccc2)c2ccccc2)CNC1=O | 199 µM | 3.3 ×10⁴ /M | 3.27 ×10⁴ /M
O=C1CNC(=O)CNC(=O)[C@@H]([C@@H](Nc2ccccc2)c2ccco2)CN1 | 215 µM | 2.95 ×10⁴ /M | 2.99 ×10⁴ /M
O=C1CNC(=O)CNC(=O)[C@@H]([C@@H](Nc2ccccc2)c2ccccc2)CN1 | 85.5 µM | 4.7 ×10⁴ /M | 4.87 ×10⁴ /M
O=C1CC[C@H](C(=O)O)NC(=O)[C@@H]([C@@H](Nc2ccccc2)c2ccccc2)CN1 | 36.3 µM | 8.5 ×10⁴ /M | 8.89 ×10⁴ /M
O=C1CNC(=O)[C@@H]([C@@H](Nc2ccccc2)c2ccccc2)CN1 | 140 µM | 3.6 ×10⁴ /M | 3.41 ×10⁴ /M
O=C1CNC(=O)[C@H](Cc2ccc(O)cc2)NC(=O)[C@@H]([C@@H](Nc2ccccc2)c2ccccc2)CN1 | 8 µM | 1.2 ×10⁵ /M | 1.5 ×10⁵ /M
